Converted amounts (≈) assume the structure as drawn. The source made the active and inactive calls. The calls are words filed in the database; no cut-off is given here.
What was measured:
[1] = Toxicity against bovine BAEC cells; assay type: cell-based, Bos taurus; details: cattle
How it was run: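 Bovine aortic endothelial cells, passage 4–15, grown in DMEM with 10% FBS. Lipoplexes made with or without DOPE at several charge ratios up to 12 were added in serum-free OptiMem for 2 h at 37°C, then replaced with growth medium. About 20 h later, viability was read as ATP luminescence (CellTiter-Glo, 30 min), normalised to naked plasmid DNA, n = 8.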

Bacillus subtilis [2] = experiment: Antibacterial activity against Bacillus subtilis ATCC 6051 after 20 hrs; assay type: functional
How it was run: (§1)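 Broth microdilution MIC: exponential-phase bacteria at 10^5 to 10^6 CFU/ml in Mueller-Hinton broth. Compound serial dilutions made in PBS and mixed 1:1 by volume with the cells, so broth is 50% v/v. Incubated 20 hours at 37°C, and the minimum inhibitory concentration was recorded.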

[3] = Toxicity against RBC assessed as hemolytic activity at 1 to 2 mM; assay type: cell-based, Erythrocyte; details: red blood cells (RBC); read-out: Activity
How it was run: (§2)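 Donor whole blood in heparin/ACD was chilled to 4°C, pelleted at 1000g and washed three times in phosphate/NaCl/HEPES buffer, then resuspended in PBS. Cells were mixed 1:1 with serial dilutions in PBS and held 1 h at 37°C, then spun. Diluted supernatant was read at 540 nm against buffer, with percent lysis set against 1% Triton X-100.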

Escherichia coli [4] = experiment: Antibacterial activity against Escherichia coli MG1655 after 20 hrs; assay type: functional; how it was run: as §1
[5] = Therapeutic index, ratio of MHC for RBC to MIC for Escherichia coli MG1655; details: red blood cells (RBC); read-out: TI
How it was run: (§3)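 Ratio of MHC to MIC. MIC: exponential-phase B. subtilis ATC6051 or E. coli MG1655 at 10^5–10^6 CFU/ml in Mueller-Hinton broth, mixed 1:1 with serial dilutions in PBS (50% v/v broth), 20 h at 37°C. MHC: lowest concentration giving ≥2% lysis of washed donor red cells after 1 h at 37°C.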

[6] = Therapeutic index, ratio of MHC for RBC to MIC for Bacillus subtilis ATCC 6051; details: red blood cells (RBC); read-out: TI; how it was run: as §3
[7] = Toxicity against RBC assessed as hemolytic activity; assay type: cell-based; details: erythrocyte; how it was run: as §2
[8] = Toxicity against RBC assessed as hemolytic activity at 2 mM; assay type: cell-based; details: erythrocyte, 2000 µM; how it was run: as §2
Bacillus subtilis [9] = experiment: Antibacterial activity against Bacillus subtilis ATCC 6051 at 20 uM after 4 hrs; assay type: functional, organism-based; details: ATC6051
How it was run: (§4)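 Killing assay: exponential-phase bacteria suspended in PBS at 10^5–10^6 CFU/ml and preincubated for 1 hour at 37°C. Compound added and exposure lasted 4 hours. Samples were taken, diluted in four ten-fold steps in PBS and plated on agar overnight at 37°C. Colonies were counted manually and averages plotted on a log scale.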

Escherichia coli [10] = experiment: Antibacterial activity against Escherichia coli MG1655 at 20 uM after 4 hrs; assay type: functional, organism-based; details: 50 uM, in the assay text read “50 uM” for “20 uM”; how it was run: as §4

| Molecule | Activity [1] | MIC (Bacillus subtilis [2]; ATC6051, 20 h) [µM] | hemolysis at up to 2000 µM [3] [%] | MIC (Escherichia coli [4]; MG1655, 20 h) [µM] | selectivity ratio [5] | selectivity ratio [6] | MHC [7] [µM] | MIC (Bacillus subtilis [2]; ATC6051) [µM] | MIC (Escherichia coli [4]) [µM] | Activity [8] | Activity (Bacillus subtilis [9]) | Activity (Escherichia coli [10]) |
| --- | --- | --- | --- | --- | --- | --- | --- | --- | --- | --- | --- | --- |
| C[C@H](CCC(=O)NCCCNCCCCNCCCN)[C@H]1CC[C@H]2[C@@H]3CC=C4C[C@@H](O)CC[C@]4(C)[C@H]3CC[C@]12C | Toxic | 57 (≈ 31.9 µg/mL) | 30 | 115 (≈ 64.3 µg/mL) | 9 | 18 | 1000 |  |  |  |  |  |
| POLYMYXIN B |  |  |  |  |  |  |  | 1 | 6 |  |  |  |
| C[C@H](CCC(=O)NCCCNCCCCNCCCNC(=O)CC[C@H](C)[C@@H]1CC[C@@H]2[C@@H]3[C@@H](C[C@@H](O)[C@]21C)[C@]1(C)CC[C@H](O)C[C@@H]1C[C@@H]3O)[C@H]1CC[C@H]2[C@@H]3[C@H](O)C[C@@H]4C[C@H](O)CC[C@]4(C)[C@H]3C[C@H](O)[C@]12C |  | 4 (≈ 3.93 µg/mL) |  | 16 (≈ 15.7 µg/mL) | 15 | 61 | 250 |  |  | Toxic |  |  |
| C[C@H](CCC(=O)NCCCNCCCCNCCCN)[C@H]1CC[C@H]2[C@@H]3[C@H](O)C[C@@H]4C[C@H](O)CC[C@]4(C)[C@H]3C[C@H](O)[C@]12C |  | > 432 | 30 | > 432 | < 1 | < 1 | 500 |  |  |  |  |  |
| C[C@H](CCC(=O)NCCCNCCCCNCCCN)[C@H]1CCC2=C3CC[C@@H]4C[C@H](O)CC[C@]4(C)[C@H]3C[C@H](O)[C@@]21C |  | 28 (≈ 16.1 µg/mL) | 30 | 111 (≈ 63.8 µg/mL) | 5 | 18 | 500 |  |  |  | Active | Active |
| C[C@H](CCC(=O)NCCCNCCCCNCCCN)[C@H]1CC[C@H]2[C@@H]3CC[C@@H]4C[C@H](O)CC[C@]4(C)[C@H]3CC[C@]12C |  | 57 (≈ 32 µg/mL) | 30 | 228 (≈ 128 µg/mL) | 2 | 9 | 500 |  |  |  | Active | Active |

From ChEMBL document CHEMBL1139239, “A series of cationic sterol lipids with gene transfer and bactericidal activity” (Bioorg Med Chem, 2009)
